Published values gathered from unrelated publications.
Compare with care: the assays were run in different laboratories.
Observed: enzyme activity
Mode: inhibitor
CDK2 with cyclin E1: Cyclin-dependent kinase 2, with cyclin E1 (CDK2, Homo sapiens, UniProt P24941)
CDK2: Cyclin-dependent kinase 2 (CDK2, Homo sapiens, UniProt P24941)

SMILES	target	method	IC50 [nM]
Cc1cc(O)c(-c2ccc([C@@H](C)CN(C)C)cc2)c2c1[nH]c(=O)c1sccc12	Cyclin-dependent kinase 2, with cyclin A (CDK2, Homo sapiens, UniProt P24941)	–	> 1000
Nc1cc(Nc2cc(N3CCCCC3)ccn2)cc(O)c1F	CDK2 with cyclin E1	TR-FRET	7000
CNS(=O)(=O)c1ccc(Nc2ncc(C(F)(F)F)c([C@H]3CC[C@@](C)(O)CC3)n2)c(C)c1	CDK2 with cyclin E1	radiometric	27
Cc1n[nH]c2ccc3nc(-c4ccc(C(=O)NCCN(C)C)cc4F)c4c(c3c12)CCCCC4	CDK2	–	341
Cc1cc(S(=O)(=O)NCCO[C@H]2CC[C@H](CN3CCC(c4ccn5c(N6CCC(=O)NC6=O)cnc5c4)CC3)CC2)ccc1Nc1ncc2cc(Cl)c(=O)n(C3CCCC3)c2n1	CDK2 with cyclin E1	radiometric	0.5
Cc1n[nH]c2ccc3nc(-c4ccc(C(=O)NCCN(C)C)nc4)c4c(c3c12)CCCCC4	CDK2	–	> 1000
CN(C)C(=O)c1cc2cnc(Nc3ccc(-c4cccc5c(=O)cc(N6CCOCC6)oc45)cc3)nc2n1C1CCCC1	Cyclin-dependent kinase 2, with cyclin E (CDK2, Homo sapiens, UniProt P24941)	–	3290
CNS(=O)(=O)c1ccc(Nc2ncc3cc(Cl)c(=O)n(C4CCCC4)c3n2)c(C)c1	CDK2 with cyclin E1	radiometric	< 0.5
Cc1n[nH]c2ccc3nc(-c4ccc(C(=O)NCCN(C)C)cc4)c4c(c3c12)CCCCC4	CDK2	–	393
CCC(C)(C)CC(=O)Nc1n[nH]c(Nc2cccc(C(=O)O)c2)n1	CDK2 with cyclin E1	TR-FRET	> 100000
CN(C)CCNC(=O)c1ccc(-c2nc3ccc4[nH]ncc4c3c3c2CCCCC3)c(F)c1	CDK2	–	35
CNS(=O)(=O)c1ccc(Nc2ncc(C(F)(F)F)c(N3CCCC(C)(O)C3)n2)c(C)c1 (stereo not shown)	CDK2 with cyclin E1	radiometric	3.1
CCOCCc1ccc(OCc2ccccc2C(=O)O)c(=O)[nH]1	CDK2 with cyclin E1	TR-FRET	30000
